Reference: ChEMBL document CHEMBL5058577, “EUbOPEN Chemogenomics Library 2 (Multiplex)” (2022)

System: U2OS
Assay: Multiplex assay against U2OS
Format: toxicity, cell-based
Settings: human
Summary of the method: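 On a CQ1 microscope at 37°C and 5% CO2, live cells were imaged after compound addition. They had been stained at seeding with Hoechst33342, BioTracker Green Microtubule Cytoskeleton Dye, MitoTracker Red and Annexin V Alexa Fluor 680. CellPathfinder machine-learning gating assigned cells to Hoechst high-intensity objects or normal cells, normal cells to healthy, pyknosed or fragmented nuclei, and pyknosed cells to mitotic or apoptotic. Tubulin, mitochondrial-mass and membrane-permeability phenotypes are per cents of healthy-nucleus cells.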

[1] = 12 h, 1 µM, compound concentration 1 uM, replicate 1
[2] = 12 h, 1 µM, compound concentration 1 uM, replicate 2
[3] = 12 h, 10 µM, compound concentration 10 uM, replicate 1
[4] = 12 h, 10 µM, compound concentration 10 uM, replicate 2
[5] = 24 h, 1 µM, compound concentration 1 uM, replicate 1
[6] = 24 h, 1 µM, compound concentration 1 uM, replicate 2
[7] = 24 h, 10 µM, compound concentration 10 uM, replicate 1
[8] = 24 h, 10 µM, compound concentration 10 uM, replicate 2
[9] = 48 h, 1 µM, compound concentration 1 uM, replicate 1
[10] = 48 h, 1 µM, compound concentration 1 uM, replicate 2
[11] = 48 h, 10 µM, compound concentration 10 uM, replicate 1
[12] = 48 h, 10 µM, compound concentration 10 uM, replicate 2

For CCCCC(=O)N(Cc1ccc(-c2ccccc2-c2nnn[nH]2)cc1)[C@H](C(=O)O)C(C)C, the “Population Apoptotic (%)” value [1] was 85%, the “Population Fragmented Nuclei (%)” value [1] was 28% and the “Population Healthy Nuclei (%)” value [1] was 63%. The “Population Hoechst High Intensity Objects (%)” value [1] was 1%, the “Population Membrane Permeable-Phenotype (%)” value [1] was 8% and the “Population Mitochondria Different-Phenotype (%)” value [1] was 3%. For the same compound, the “Population Mitotic Cells (%)” value [1] was 14%, the “Population Normal (%)” value [1] was 98% and the “Population Pyknosed Nuclei (%)” value [1] was 8%. The “Population Tubulin-Different-Phenotype (%)” value [1] was 4%, the “Total Cell Count” value [1] was 259 and the “Population Apoptotic (%)” value [2] was 100%. For the same compound, the “Population Fragmented Nuclei (%)” value [2] was 15%, the “Population Healthy Nuclei (%)” value [2] was 79% and the “Population Hoechst High Intensity Objects (%)” value [2] was 3%. For the same compound, the “Population Membrane Permeable-Phenotype (%)” value [2] was 9%, the “Population Mitochondria Different-Phenotype (%)” value [2] was 5% and the “Population Mitotic Cells (%)” value [2] was 0%. The “Population Normal (%)” value [2] was 96%, the “Population Pyknosed Nuclei (%)” value [2] was 4% and the “Population Tubulin-Different-Phenotype (%)” value [2] was 2%. For the same compound, the “Total Cell Count” value [2] was 130, the “Population Apoptotic (%)” value [3] was 75% and the “Population Fragmented Nuclei (%)” value [3] was 35%. For the same compound, the “Population Healthy Nuclei (%)” value [3] was 55%, the “Population Hoechst High Intensity Objects (%)” value [3] was 1% and the “Population Membrane Permeable-Phenotype (%)” value [3] was 3%. For the same compound, the “Population Mitochondria Different-Phenotype (%)” value [3] was 2%, the “Population Mitotic Cells (%)” value [3] was 25% and the “Population Normal (%)” value [3] was 98%. For the same compound, the “Population Pyknosed Nuclei (%)” value [3] was 9%, the “Population Tubulin-Different-Phenotype (%)” value [3] was 2% and the “Total Cell Count” value [3] was 218. The “Population Fragmented Nuclei (%)” value [4] was 24%, the “Population Healthy Nuclei (%)” value [4] was 71% and the “Population Hoechst High Intensity Objects (%)” value [4] was 0%. The “Population Membrane Permeable-Phenotype (%)” value [4] was 1%, the “Population Normal (%)” value [4] was 99% and the “Population Pyknosed Nuclei (%)” value [4] was 3%. For the same compound, the “Population Tubulin-Different-Phenotype (%)” value [4] was 0%, the “Total Cell Count” value [4] was 108 and the “Population Apoptotic (%)” value [5] was 86%. The “Population Fragmented Nuclei (%)” value [5] was 23%, the “Population Healthy Nuclei (%)” value [5] was 68% and the “Population Hoechst High Intensity Objects (%)” value [5] was 2%. For the same compound, the “Population Membrane Permeable-Phenotype (%)” value [5] was 5%, the “Population Mitochondria Different-Phenotype (%)” value [5] was 3% and the “Population Mitotic Cells (%)” value [5] was 13%. For the same compound, the “Population Normal (%)” value [5] was 97%, the “Population Pyknosed Nuclei (%)” value [5] was 7% and the “Population Tubulin-Different-Phenotype (%)” value [5] was 2%. For the same compound, the “Total Cell Count” value [5] was 289, the “Population Apoptotic (%)” value [6] was 83% and the “Population Fragmented Nuclei (%)” value [6] was 10%. For the same compound, the “Population Healthy Nuclei (%)” value [6] was 77%, the “Population Hoechst High Intensity Objects (%)” value [6] was 6% and the “Population Membrane Permeable-Phenotype (%)” value [6] was 9%. The “Population Mitochondria Different-Phenotype (%)” value [6] was 6%, the “Population Mitotic Cells (%)” value [6] was 16% and the “Population Normal (%)” value [6] was 93%. The “Population Pyknosed Nuclei (%)” value [6] was 12%, the “Population Tubulin-Different-Phenotype (%)” value [6] was 7% and the “Total Cell Count” value [6] was 158. The “Population Apoptotic (%)” value [7] was 82%, the “Population Fragmented Nuclei (%)” value [7] was 31% and the “Population Healthy Nuclei (%)” value [7] was 59%. The “Population Hoechst High Intensity Objects (%)” value [7] was 2%, the “Population Membrane Permeable-Phenotype (%)” value [7] was 3% and the “Population Mitochondria Different-Phenotype (%)” value [7] was 2%. For the same compound, the “Population Mitotic Cells (%)” value [7] was 17%, the “Population Normal (%)” value [7] was 97% and the “Population Pyknosed Nuclei (%)” value [7] was 8%. For the same compound, the “Population Tubulin-Different-Phenotype (%)” value [7] was 2%, the “Total Cell Count” value [7] was 272 and the “Population Apoptotic (%)” value [8] was 84%. For the same compound, the “Population Fragmented Nuclei (%)” value [8] was 22%, the “Population Healthy Nuclei (%)” value [8] was 67% and the “Population Hoechst High Intensity Objects (%)” value [8] was 0%. The “Population Membrane Permeable-Phenotype (%)” value [8] was 4%, the “Population Mitochondria Different-Phenotype (%)” value [8] was 8% and the “Population Mitotic Cells (%)” value [8] was 15%. For the same compound, the “Population Normal (%)” value [8] was 100%, the “Population Pyknosed Nuclei (%)” value [8] was 9% and the “Population Tubulin-Different-Phenotype (%)” value [8] was 6%. The “Total Cell Count” value [8] was 135, the “Population Apoptotic (%)” value [9] was 86% and the “Population Fragmented Nuclei (%)” value [9] was 17%. For the same compound, the “Population Healthy Nuclei (%)” value [9] was 75%, the “Population Hoechst High Intensity Objects (%)” value [9] was 2% and the “Population Membrane Permeable-Phenotype (%)” value [9] was 5%. For the same compound, the “Population Mitochondria Different-Phenotype (%)” value [9] was 3%, the “Population Mitotic Cells (%)” value [9] was 13% and the “Population Normal (%)” value [9] was 97%. For the same compound, the “Population Pyknosed Nuclei (%)” value [9] was 7%, the “Population Tubulin-Different-Phenotype (%)” value [9] was 2% and the “Total Cell Count” value [9] was 397. For the same compound, the “Population Apoptotic (%)” value [10] was 85%, the “Population Fragmented Nuclei (%)” value [10] was 20% and the “Population Healthy Nuclei (%)” value [10] was 68%. The “Population Hoechst High Intensity Objects (%)” value [10] was 3%, the “Population Membrane Permeable-Phenotype (%)” value [10] was 7% and the “Population Mitotic Cells (%)” value [10] was 15%. For the same compound, the “Population Normal (%)” value [10] was 96%, the “Population Pyknosed Nuclei (%)” value [10] was 10% and the “Population Tubulin-Different-Phenotype (%)” value [10] was 3%. For the same compound, the “Total Cell Count” value [10] was 201, the “Population Apoptotic (%)” value [11] was 83% and the “Population Fragmented Nuclei (%)” value [11] was 22%. For the same compound, the “Population Healthy Nuclei (%)” value [11] was 70%, the “Population Hoechst High Intensity Objects (%)” value [11] was 1% and the “Population Membrane Permeable-Phenotype (%)” value [11] was 6%. For the same compound, the “Population Mitochondria Different-Phenotype (%)” value [11] was 2%, the “Population Mitotic Cells (%)” value [11] was 16% and the “Population Normal (%)” value [11] was 98%. For the same compound, the “Population Pyknosed Nuclei (%)” value [11] was 7%, the “Population Tubulin-Different-Phenotype (%)” value [11] was 2% and the “Total Cell Count” value [11] was 347. For the same compound, the “Population Apoptotic (%)” value [12] was 87%, the “Population Fragmented Nuclei (%)” value [12] was 21% and the “Population Healthy Nuclei (%)” value [12] was 60%. For the same compound, the “Population Hoechst High Intensity Objects (%)” value [12] was 4%, the “Population Membrane Permeable-Phenotype (%)” value [12] was 4% and the “Population Mitochondria Different-Phenotype (%)” value [12] was 3%. For the same compound, the “Population Mitotic Cells (%)” value [12] was 12%, the “Population Normal (%)” value [12] was 95% and the “Population Pyknosed Nuclei (%)” value [12] was 17%. The “Population Tubulin-Different-Phenotype (%)” value [12] was 6% and the “Total Cell Count” value [12] was 188.
